According to ChEMBL document CHEMBL3600351, “Exploiting translational stalling peptides in an effort to extend azithromycin interaction within the prokaryotic ribosome nascent peptide exit tunnel” (Bioorg Med Chem, 2015):
≈ marks a conversion by molar mass, not a printed value. Calls of active or inactive are those of the source. The calls are words filed in the database; no cut-off is given here.

Legend:
[1] = Inhibition of ribosome nascent peptide exit tunnel in Escherichia coli S30 extract assessed as inhibition of prokaryotic translation in presence of amino acids incubated for 20 mins by luciferase reporter gene assay
In short: (§1)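 E. coli S30 cell-free extract with all amino acids, preincubated with compound for 20 min at room temperature. Luciferase control template added, translation run 60 min at 37 °C, then stopped by 5 min on ice. Luminescence was read after luciferin addition. IC50 from nonlinear fit, triplicate, normalized to vehicle control.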

[2] = Binding affinity to ribosome nascent peptide exit tunnel in rabbit reticulocyte extract assessed as inhibition of eukaryotic translation in presence of amino acids incubated for 20 mins by luciferase reporter gene assay; set-up: species or system Oryctolagus cuniculus
In short: as §1, with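 “Nuclease-treated rabbit reticulocyte lysate” for “E. coli S30 cell-free extract”, “90” for “60”, “30” for “37”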

Staphylococcus aureus [3] = test: Antibacterial activity against Staphylococcus aureus ATCC 29213 assessed as inhibition of bacterial growth after 18 hrs by liquid microdilution method; format: functional; settings: ATCC 29213, 18 h
In short: (§2)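 Liquid microdilution. Overnight 37 °C cultures, E. coli ATCC 27856 in LB and S. aureus ATCC 29213 in TSB, diluted 1:1000 in the same medium and exposed to compound. Growth was taken from OD600 before and after 18 h at 37 °C. MIC50 is the read-out. Triplicate, normalized to an internal vehicle control.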

Staphylococcus aureus [4] = test: Antibacterial activity against Staphylococcus aureus ATCC 29213 assessed as inhibition of bacterial growth after 18 hrs in presence of 50% bovine serum by liquid microdilution method; format: functional; settings: ATCC 29213, 18 h
In short: (§3)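 S. aureus ATCC 29213 overnight culture (37 °C) diluted 1:1000 in 50% bovine serum/broth and run by liquid microdilution. Growth was taken from OD600 change over 18 h at 37 °C to give MIC50, in triplicate against a vehicle control. The enhancement ratio is MIC50 without serum divided by MIC50 with serum.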

Staphylococcus aureus [5] = test: Ratio of MIC50 for Staphylococcus aureus ATCC 29213 in absence of 50% bovine serum to MIC50 for Staphylococcus aureus ATCC29213 in presence of 50% bovine serum; format: functional; in short: as §3
Staphylococcus aureus [6] = test: Antibacterial activity against Erm+ methicillin-resistant Staphylococcus aureus ATCC 33591 assessed as inhibition of bacterial growth after 18 hrs by liquid microdilution method; format: functional
In short: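 MRSA grown overnight at 37 °C in Nutrient broth, diluted 1:1000 in the same medium, then plated with the compounds. Growth was judged by comparing OD600 before and after 18 h at 37 °C. MIC50 was taken by liquid microdilution. Vancomycin was the positive control. Each compound was run in triplicate and standardized against an internal vehicle control.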

Escherichia coli = test: Antibacterial activity against Escherichia coli ATCC 27856 assessed as inhibition of bacterial growth after 18 hrs by liquid microdilution method; format: functional; in short: as §2

SMILES	IC50 [1] [nM]	IC50 [2] [nM]	MIC50 (Staphylococcus aureus [3]) [µg/mL]	MIC50 (Staphylococcus aureus [4]) [µg/mL]	Ratio (Staphylococcus aureus [5])	MIC50 (Staphylococcus aureus [6])	MIC50 (Escherichia coli)	MIC50 (Escherichia coli; ATCC 27856, 18 h) [µg/mL]	MIC50 (Staphylococcus aureus [6]; ATCC 33591, 18 h) [µg/mL]
CC[C@H]1OC(=O)[C@H](C)[C@@H](O[C@H]2C[C@@](C)(OC)[C@@H](O)[C@H](C)O2)[C@H](C)[C@@H](O[C@@H]2O[C@H](C)C[C@H](N(C)C)[C@H]2O)[C@](C)(O)C[C@@H](C)CN(Cc2ccc(-c3cn(CCn4ccc5cc(Cl)ccc54)nn3)cc2)[C@H](C)[C@@H](O)[C@]1(C)O	1250	> 250000	3.13 (≈ 2.93 µM)	1.56	2	inactive	inactive		
CC[C@H]1OC(=O)[C@H](C)[C@@H](O[C@H]2C[C@@](C)(OC)[C@@H](O)[C@H](C)O2)[C@H](C)[C@@H](O[C@@H]2O[C@H](C)C[C@H](N(C)C)[C@H]2O)[C@](C)(O)C[C@@H](C)CN(CCCCc2cn(CCc3c[nH]c4ccc(Cl)cc34)nn2)[C@H](C)[C@@H](O)[C@]1(C)O	880	> 250000	0.78 (≈ 0.753 µM)	0.16	5	inactive		32 (≈ 30.9 µM)	
CC[C@H]1OC(=O)[C@H](C)[C@@H](O[C@H]2C[C@@](C)(OC)[C@@H](O)[C@H](C)O2)[C@H](C)[C@@H](O[C@@H]2O[C@H](C)C[C@H](N(C)C)[C@H]2O)[C@](C)(O)C[C@@H](C)CN(CCCCc2cn(CCN3CCc4ccccc43)nn2)[C@H](C)[C@@H](O)[C@]1(C)O	147	> 250000	1.56 (≈ 1.55 µM)	0.16	10	inactive		4 (≈ 3.99 µM)	
CC[C@H]1OC(=O)[C@H](C)[C@@H](O[C@H]2C[C@@](C)(OC)[C@@H](O)[C@H](C)O2)[C@H](C)[C@@H](O[C@@H]2O[C@H](C)C[C@H](N(C)C)[C@H]2O)[C@](C)(O)C[C@@H](C)CN(CCCCc2cn(CC)nn2)[C@H](C)[C@@H](O)[C@]1(C)O	1220	> 250000	3.13 (≈ 3.53 µM)	0.31	10	inactive		32 (≈ 36.1 µM)	
CC[C@H]1OC(=O)[C@H](C)[C@@H](O[C@H]2C[C@@](C)(OC)[C@@H](O)[C@H](C)O2)[C@H](C)[C@@H](O[C@@H]2O[C@H](C)C[C@H](N(C)C)[C@H]2O)[C@](C)(O)C[C@@H](C)CN(CCCCc2cn(CCc3cn(C)c4ccccc34)nn2)[C@H](C)[C@@H](O)[C@]1(C)O	227	> 250000	1.56 (≈ 1.54 µM)	0.16	10	inactive		128 (≈ 126 µM)	
CC[C@H]1OC(=O)[C@H](C)[C@@H](O[C@H]2C[C@@](C)(OC)[C@@H](O)[C@H](C)O2)[C@H](C)[C@@H](O[C@@H]2O[C@H](C)C[C@H](N(C)C)[C@H]2O)[C@](C)(O)C[C@@H](C)CN(Cc2ccc(-c3cn(CCn4ccc5ccccc54)nn3)cc2)[C@H](C)[C@@H](O)[C@]1(C)O	197	> 250000	1.56 (≈ 1.51 µM)	0.63	2.5	inactive		64 (≈ 61.8 µM)	
CN[C@H](CC(C)C)C(=O)N[C@H]1C(=O)N[C@@H](CC(N)=O)C(=O)N[C@H]2C(=O)N[C@H]3C(=O)N[C@H](C(=O)N[C@H](C(=O)O)c4cc(O)cc(O)c4-c4cc3ccc4O)[C@H](O)c3ccc(c(Cl)c3)Oc3cc2cc(c3O[C@@H]2O[C@H](CO)[C@@H](O)[C@H](O)[C@H]2O[C@H]2C[C@](C)(N)[C@H](O)[C@H](C)O2)Oc2ccc(cc2Cl)[C@H]1O [VANCOMYCIN]			1.56 (≈ 1.08 µM)	1.56	1				4 (≈ 2.76 µM)
O=C(N[C@H](CO)[C@H](O)c1ccc([N+](=O)[O-])cc1)C(Cl)Cl [CHLORAMPHENICOL]								4 (≈ 12.4 µM)	
